Experimental data as given in ChEMBL document CHEMBL4715736, “Identification of anticancer agents based on the thieno[2,3-b]pyridine and 1H-pyrazole molecular scaffolds” (2016).

How the values were obtained:
Format in all cases: functional
UO-31 = assay: Growth inhibition of human UO-31 cells assessed as cell growth at 100 uM incubated for 48 hrs by sulforhodamine B assay relative to control; conditions: read-out: Activity
SNB-75 = assay: Growth inhibition of human SNB-75 cells assessed as cell growth at 1 uM incubated for 48 hrs by sulforhodamine B assay relative to control; conditions: read-out: Activity
SF-295 [1] = assay: Growth inhibition of human SF-295 cells assessed as cell growth at 0.1 uM incubated for 48 hrs by sulforhodamine B assay relative to control; conditions: read-out: Activity
HT-29 = assay: Growth inhibition of human HT-29 cells assessed as cell growth at 0.1 uM incubated for 48 hrs by sulforhodamine B assay relative to control; conditions: read-out: Activity
SF-539 [2] = assay: Growth inhibition of human SF-539 cells assessed as cell growth at 0.1 uM incubated for 48 hrs by sulforhodamine B assay relative to control; conditions: read-out: Activity
SNB-19 [3] = assay: Growth inhibition of human SNB-19 cells incubated for 48 hrs by sulforhodamine B assay
Summary of the method: (§1)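 NCI DTP 60-line human tumour panel. Dose-response curves were run only for ligands active in the initial 10 µM screen. GI50 (concentration giving 50% of maximal inhibition of proliferation) and TGI (concentration giving total growth inhibition) were derived from these curves.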

T47D = assay: Growth inhibition of human T47D cells assessed as cell growth at 0.1 uM incubated for 48 hrs by sulforhodamine B assay relative to control; conditions: read-out: Activity
786-0 = assay: Growth inhibition of human 786-0 cells incubated for 48 hrs by sulforhodamine B assay; conditions: for CC50: read-out: LC50 (the source's name)
Summary of the method: (§2)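 NCI Developmental Therapeutics Program NCI60 panel. Compounds that were active in the 10 µM one-dose screen went on to dose–response testing. Growth at each concentration is expressed relative to untreated control (100%). GI50 (concentration giving 50% of maximal inhibition of proliferation) and TGI (concentration giving total growth inhibition) were derived from the curves.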

CCRF-CEM [4] = assay: Growth inhibition of human CCRF-CEM cells assessed as cell growth at 100 uM incubated for 48 hrs by sulforhodamine B assay relative to control; conditions: read-out: Activity; summary of the method: as §2
COLO 205 [5] = assay: Growth inhibition of human COLO 205 cells assessed as cell growth at 100 uM incubated for 48 hrs by sulforhodamine B assay relative to control; conditions: read-out: Activity; summary of the method: as §2
SNB-19 [6] = assay: Growth inhibition of human SNB-19 cells assessed as cell growth at 0.1 uM incubated for 48 hrs by sulforhodamine B assay relative to control; conditions: read-out: Activity
NCI-H460 = assay: Growth inhibition of human NCI-H460 cells assessed as cell growth at 100 uM incubated for 48 hrs by sulforhodamine B assay relative to control; conditions: read-out: Activity
HOP-92 = assay: Growth inhibition of human HOP-92 cells assessed as cell growth at 0.1 uM incubated for 48 hrs by sulforhodamine B assay relative to control; conditions: read-out: Activity
OVCAR-4 = assay: Growth inhibition of human OVCAR-4 cells assessed as cell growth at 1 uM incubated for 48 hrs by sulforhodamine B assay relative to control; conditions: read-out: Activity
SF-295 [7] = assay: Growth inhibition of human SF-295 cells incubated for 48 hrs by sulforhodamine B assay; summary of the method: as §1
UACC-257 [8] = assay: Growth inhibition of human UACC-257 cells assessed as cell growth at 1 uM incubated for 48 hrs by sulforhodamine B assay relative to control; conditions: read-out: Activity
COLO 205 [9] = assay: Growth inhibition of human COLO 205 cells assessed as cell growth at 1 uM incubated for 48 hrs by sulforhodamine B assay relative to control; conditions: read-out: Activity; summary of the method: as §2
SF-539 [10] = assay: Growth inhibition of human SF-539 cells assessed as cell growth at 0.01 uM incubated for 48 hrs by sulforhodamine B assay relative to control; conditions: read-out: Activity
A498 [11] = assay: Growth inhibition of human A498 cells incubated for 48 hrs by sulforhodamine B assay; conditions: for CC50: read-out: LC50 (the source's name); summary of the method: as §2
A498 [12] = assay: Growth inhibition of human A498 cells assessed as cell growth at 1 uM incubated for 48 hrs by sulforhodamine B assay relative to control; conditions: read-out: Activity; summary of the method: as §2
OVCAR-3 [13] = assay: Growth inhibition of human OVCAR-3 cells incubated for 48 hrs by sulforhodamine B assay; conditions: for CC50: read-out: LC50 (the source's name); summary of the method: as §1
Hs-578T = assay: Growth inhibition of human Hs-578T cells assessed as cell growth at 0.01 uM incubated for 48 hrs by sulforhodamine B assay relative to control; conditions: read-out: Activity
IGROV-1 = assay: Growth inhibition of human IGROV-1 cells assessed as cell growth at 1 uM incubated for 48 hrs by sulforhodamine B assay relative to control; conditions: read-out: Activity
SK-MEL-5 = assay: Growth inhibition of human SK-MEL-5 cells assessed as cell growth at 100 uM incubated for 48 hrs by sulforhodamine B assay relative to control; conditions: read-out: Activity
ACHN = assay: Growth inhibition of human ACHN cells assessed as cell growth at 0.01 uM incubated for 48 hrs by sulforhodamine B assay relative to control; conditions: read-out: Activity
LOX IMVI = assay: Growth inhibition of human LOX IMVI cells assessed as cell growth at 0.1 uM incubated for 48 hrs by sulforhodamine B assay relative to control; conditions: read-out: Activity
OVCAR-3 [14] = assay: Growth inhibition of human OVCAR-3 cells assessed as cell growth at 1 uM incubated for 48 hrs by sulforhodamine B assay relative to control; conditions: read-out: Activity
A498 [15] = assay: Growth inhibition of human A498 cells assessed as cell growth at 0.01 uM incubated for 48 hrs by sulforhodamine B assay relative to control; conditions: read-out: Activity; summary of the method: as §2
MDA-MB-231 = assay: Growth inhibition of human MDA-MB-231 cells assessed as cell growth at 1 uM incubated for 48 hrs by sulforhodamine B assay relative to control; conditions: read-out: Activity
UACC-257 [16] = assay: Growth inhibition of human UACC-257 cells assessed as cell growth at 0.01 uM incubated for 48 hrs by sulforhodamine B assay relative to control; conditions: read-out: Activity
DU-145 = assay: Growth inhibition of human DU-145 cells assessed as cell growth at 1 uM incubated for 48 hrs by sulforhodamine B assay relative to control; conditions: read-out: Activity; summary of the method: as §2
SK-OV-3 = assay: Growth inhibition of human SK-OV-3 cells assessed as cell growth at 1 uM incubated for 48 hrs by sulforhodamine B assay relative to control; conditions: read-out: Activity
NCI-H322M = assay: Growth inhibition of human NCI-H322M cells assessed as cell growth at 0.01 uM incubated for 48 hrs by sulforhodamine B assay relative to control; conditions: read-out: Activity
M14 = assay: Growth inhibition of human M14 cells assessed as cell growth at 0.1 uM incubated for 48 hrs by sulforhodamine B assay relative to control; conditions: read-out: Activity
OVCAR-8 = assay: Growth inhibition of human OVCAR-8 cells assessed as cell growth at 0.1 uM incubated for 48 hrs by sulforhodamine B assay relative to control; conditions: read-out: Activity
A549 = assay: Growth inhibition of human A549/ATCC cells incubated for 48 hrs by sulforhodamine B assay; conditions: for CC50: read-out: LC50 (the source's name); summary of the method: as §2
CCRF-CEM [17] = assay: Growth inhibition of human CCRF-CEM cells assessed as cell growth at 1 uM incubated for 48 hrs by sulforhodamine B assay relative to control; conditions: read-out: Activity; summary of the method: as §2

CCc1ccccc1NC(=O)c1sc2nc3c(cc2c1N)C(=O)CCC3
growth at 100 µM (UO-31): 18% | growth at 1 µM (SNB-75): -8% | growth at 0.1 µM (SF-295 [1]): 76% | growth at 0.1 µM (HT-29): 100% | growth at 0.1 µM (SF-539 [2]): 93% | GI50 (SNB-19 [3]): 0.763 µM | LC50 (SNB-19 [3]): > 100 µM | TGI (SNB-19 [3]): > 100 µM | growth at 0.1 µM (T47D): 102% | GI50 (786-0): 0.578 µM | TGI (786-0): ≥ 100 µM | CC50 (786-0): > 100 µM | growth at 100 µM (CCRF-CEM [4]): 8% | growth at 100 µM (COLO 205 [5]): -72% | growth at 0.1 µM (SNB-19 [6]): 88% | growth at 100 µM (NCI-H460): 3% | growth at 0.1 µM (HOP-92): 69% | growth at 1 µM (OVCAR-4): 45% | GI50 (SF-295 [7]): 0.257 µM | LC50 (concentration killing 50% of cells) (SF-295 [7]): > 100 µM | TGI (SF-295 [7]): ≥ 100 µM | growth at 1 µM (UACC-257 [8]): 52% | growth at 1 µM (COLO 205 [9]): -34% | growth at 0.01 µM (SF-539 [10]): 92% | GI50 (A498 [11]): 0.18 µM | TGI (A498 [11]): 4 µM | CC50 (A498 [11]): > 100 µM | growth at 1 µM (A498 [12]): -14% | GI50 (OVCAR-3 [13]): 0.367 µM | TGI (OVCAR-3 [13]): 15.8 µM | CC50 (OVCAR-3 [13]): > 100 µM | growth at 0.01 µM (Hs-578T): 93% | growth at 1 µM (IGROV-1): 62% | growth at 100 µM (SK-MEL-5): 2% | growth at 0.01 µM (ACHN): 93% | growth at 0.1 µM (LOX IMVI): 95% | growth at 1 µM (OVCAR-3 [14]): 12% | growth at 0.01 µM (A498 [15]): 80% | growth at 1 µM (MDA-MB-231): 52% | growth at 0.01 µM (UACC-257 [16]): 93% | growth at 1 µM (DU-145): 27% | growth at 1 µM (SK-OV-3): 30% | growth at 0.01 µM (NCI-H322M): 97% | growth at 0.1 µM (M14): 78% | growth at 0.1 µM (OVCAR-8): 97% | GI50 (A549): 0.595 µM | TGI (A549): > 100 µM | CC50 (A549): > 100 µM | growth at 1 µM (CCRF-CEM [17]): 8%

Cc1cccc(NC(=O)c2sc3nc4c(cc3c2N)C(=O)CCC4)c1
growth at 100 µM (UO-31): -23% | growth at 1 µM (SNB-75): 6% | growth at 0.1 µM (SF-295 [1]): 60% | growth at 0.1 µM (HT-29): 70% | growth at 0.1 µM (SF-539 [2]): 75% | GI50 (SNB-19 [3]): 0.403 µM | LC50 (SNB-19 [3]): > 100 µM | TGI (SNB-19 [3]): > 100 µM | growth at 0.1 µM (T47D): 78% | GI50 (786-0): 0.404 µM | TGI (786-0): ≥ 100 µM | CC50 (786-0): ≥ 100 µM | growth at 100 µM (CCRF-CEM [4]): -7% | growth at 100 µM (COLO 205 [5]): -8% | growth at 0.1 µM (SNB-19 [6]): 76% | growth at 100 µM (NCI-H460): 7% | growth at 0.1 µM (HOP-92): 69% | growth at 1 µM (OVCAR-4): 44% | GI50 (SF-295 [7]): 0.175 µM | LC50 (concentration killing 50% of cells) (SF-295 [7]): > 100 µM | TGI (SF-295 [7]): ≥ 100 µM | growth at 1 µM (UACC-257 [8]): 53% | growth at 1 µM (COLO 205 [9]): -17% | growth at 0.01 µM (SF-539 [10]): 90% | GI50 (A498 [11]): 0.139 µM | TGI (A498 [11]): 0.701 µM | CC50 (A498 [11]): > 100 µM | growth at 1 µM (A498 [12]): -11% | GI50 (OVCAR-3 [13]): 0.256 µM | TGI (OVCAR-3 [13]): 1.66 µM | CC50 (OVCAR-3 [13]): ≥ 100 µM | growth at 0.01 µM (Hs-578T): 88% | growth at 1 µM (IGROV-1): 42% | growth at 100 µM (SK-MEL-5): -30% | growth at 0.01 µM (ACHN): 90% | growth at 0.1 µM (LOX IMVI): 91% | growth at 1 µM (OVCAR-3 [14]): -7% | growth at 0.01 µM (A498 [15]): 68% | growth at 1 µM (MDA-MB-231): 40% | growth at 0.01 µM (UACC-257 [16]): 82% | growth at 1 µM (DU-145): 3% | growth at 1 µM (SK-OV-3): 7% | growth at 0.01 µM (NCI-H322M): 97% | growth at 0.1 µM (M14): 60% | growth at 0.1 µM (OVCAR-8): 98% | GI50 (A549): 0.3 µM | TGI (A549): > 100 µM | CC50 (A549): > 100 µM | growth at 1 µM (CCRF-CEM [17]): 31%
